# According to ChEMBL document CHEMBL3232963, “Discovery of a potent and selective α3β4 nicotinic acetylcholine receptor antagonist from an α-conotoxin synthetic combinatorial library” (J Med Chem, 2014):
# Numbered stars: 1 amine (or outer) side, 2 acyl side, 3 side chain; on linkers, the order of the positions; unused ones are H or OH. Bridge positions count the residues as written; N and C are the ends. Square brackets hold non-standard residues; d marks the D form. Peptide text beside a SMILES is read from it. X1 = O=C([C@H](CC1C=Nc2ccccc21)N[*:1])[*:2]; Nle = CCCC[C@H](N)C(=O)O; Nva = CCC[C@H](N)C(=O)O; Abu = CC[C@H](N)C(=O)O
# Target: Neuronal acetylcholine receptor; alpha3/beta4 (Rattus norvegicus) (UniProt P04757+P12392)
# Assay: Antagonist activity at rat alpha3beta4 nAChR expressed in HEK293 cells assessed as inhibition of epibatadine-induced effect at 10 uM after 30 mins by fluorescent membrane potential assay relative to mecamylamine
# Format: cell-based
# How it was run: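 Rat α3β4 nAChR stably expressed in HEK293 cells; crude, SPE-desalted individual peptides tested at 10 μM in HBSS with membrane potential blue dye, 30 min at 37 °C. Fluorescence change read after epibatidine (0.1 μM). Percent inhibition set against 10 μM mecamylamine taken as 100%.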
row,SMILES,inhibition
1,"CCCC[C@@H]1NC(=O)[C@H](CO)NC(=O)[C@@H]2CSSC[C@@H](C(=O)O)NC(=O)[C@H](Cc3ccc(O)cc3)NC(=O)[C@H](CCC)NC(=O)[C@H](Cc3c[nH]c4ccccc34)NC(=O)[C@H](Cc3ccccc3)NC(=O)[C@H](CSSC[C@H](NC(=O)CN)C(=O)N2)NC(=O)[C@@H]2CCCN2C(=O)[C@@H]2CCCN2C1=O (H-GCCS[Nle]PPCFW[Nva]YC-OH; disulfide 2-8, 3-13)",61.6%
2,CCCC[C@@H]1NC(=O)[C@H](CC)NC(=O)[C@H]([C@H](C)CC)NC(=O)[C@@H]2CSSC[C@H](NC(=O)CN)C(=O)N[C@@H](CSSC[C@@H](C(=O)O)NC(=O)[C@H](Cc3ccc(O)cc3)NC1=O)C(=O)N[C@@H](CO)C(=O)N[C@@H](CCCC)C(=O)N1CCC[C@H]1C(=O)N1CCC[C@H]1C(=O)N2,63.8%
3,CCCC[C@@H]1NC(=O)[C@H](CC)NC(=O)[C@H]([C@H](C)CC)NC(=O)[C@@H]2CSSC[C@H](NC(=O)CN)C(=O)N[C@@H](CSSC[C@@H](C(=O)O)NC(=O)[C@@H]3CCCN3C1=O)C(=O)N[C@@H](CO)C(=O)N[C@@H](Cc1cnc[nH]1)C(=O)N1CCC[C@H]1C(=O)N1CCC[C@H]1C(=O)N2,38.1%
4,CCCC[C@@H]1NC(=O)[C@H](CC)NC(=O)[C@H]([C@H](C)CC)NC(=O)[C@@H]2CSSC[C@H](NC(=O)CN)C(=O)N[C@@H](CSSC[C@@H](C(=O)O)NC(=O)[C@H](Cc3ccc(O)cc3)NC1=O)C(=O)N[C@@H](CO)C(=O)N[C@@H](CCCC)C(=O)N1CCC[C@H]1C(=O)N[C@@H](CC)C(=O)N2,72.6%
5,CCCC[C@@H]1NC(=O)[C@H](CO)NC(=O)[C@@H]2CSSC[C@@H](C(=O)O)NC(=O)[C@H](Cc3ccc(O)cc3)NC(=O)[C@H](CCC)NC(=O)[C@H](Cc3c[nH]c4ccccc34)NC(=O)[C@H]([C@H](C)CC)NC(=O)[C@H](CSSC[C@H](NC(=O)CN)C(=O)N2)NC(=O)[C@H](CC)NC(=O)[C@@H]2CCCN2C1=O,61.9%
6,"CCCC[C@@H]1NC(=O)[C@H](CC)NC(=O)[C@H](Cc2ccccc2)NC(=O)[C@@H]2CSSC[C@H](NC(=O)CN)C(=O)N[C@@H](CSSC[C@@H](C(=O)O)NC(=O)[C@@H]3CCCN3C1=O)C(=O)N[C@@H](CO)C(=O)N[C@@H](CCCC)C(=O)N1CCC[C@H]1C(=O)N[C@@H](CC)C(=O)N2 (H-GCCS[Nle]P[Abu]CF[Abu][Nle]PC-OH; disulfide 2-8, 3-13)",36.6%
7,"CCCC[C@@H]1NC(=O)[C@H](Cc2c[nH]c3ccccc23)NC(=O)[C@H](Cc2ccccc2)NC(=O)[C@@H]2CSSC[C@H](NC(=O)CN)C(=O)N[C@@H](CSSC[C@@H](C(=O)O)NC(=O)[C@H](Cc3ccc(O)cc3)NC1=O)C(=O)N[C@@H](CO)C(=O)N[C@@H](Cc1cnc[nH]1)C(=O)N1CCC[C@H]1C(=O)N1CCC[C@H]1C(=O)N2 (H-GCCSHPPCFW[Nle]YC-OH; disulfide 2-8, 3-13)",44%
8,"CCCC[C@@H]1NC(=O)[C@H](Cc2c[nH]c3ccccc23)NC(=O)[C@H](Cc2ccccc2)NC(=O)[C@@H]2CSSC[C@H](NC(=O)CN)C(=O)N[C@@H](CSSC[C@@H](C(=O)O)NC(=O)[C@H](Cc3ccc(O)cc3)NC1=O)C(=O)N[C@@H](CO)C(=O)N[C@@H](CCCC)C(=O)N1CCC[C@H]1C(=O)N1CCC[C@H]1C(=O)N2 (H-GCCS[Nle]PPCFW[Nle]YC-OH; disulfide 2-8, 3-13)",60.2%
9,"CCCC[C@@H]1NC(=O)[C@H](CC)NC(=O)[C@H](Cc2ccccc2)NC(=O)[C@@H]2CSSC[C@H](NC(=O)CN)C(=O)N[C@@H](CSSC[C@@H](C(=O)O)NC(=O)[C@@H]3CCCN3C1=O)C(=O)N[C@@H](CO)C(=O)N[C@@H](Cc1cnc[nH]1)C(=O)N1CCC[C@H]1C(=O)N1CCC[C@H]1C(=O)N2 (H-GCCSHPPCF[Abu][Nle]PC-OH; disulfide 2-8, 3-13)",29.1%
10,CCC[C@@H]1NC(=O)[C@H](Cc2c[nH]c3ccccc23)NC(=O)[C@H]([C@H](C)CC)NC(=O)[C@@H]2CSSC[C@H](NC(=O)CN)C(=O)N[C@@H](CSSC[C@@H](C(=O)O)NC(=O)[C@@H]3CCCN3C1=O)C(=O)N[C@@H](CO)C(=O)N[C@@H](Cc1cnc[nH]1)C(=O)N1CCC[C@H]1C(=O)N1CCC[C@H]1C(=O)N2,44.8%
11,"CCCC[C@@H]1NC(=O)[C@H](CO)NC(=O)[C@@H]2CSSC[C@@H](C(=O)O)NC(=O)[C@@H]3CCCN3C(=O)[C@H](CCC)NC(=O)[C@H](CC)NC(=O)[C@H](Cc3ccccc3)NC(=O)[C@H](CSSC[C@H](NC(=O)CN)C(=O)N2)NC(=O)[C@@H]2CCCN2C(=O)[C@@H]2CCCN2C1=O (H-GCCS[Nle]PPCF[Abu][Nva]PC-OH; disulfide 2-8, 3-13)",35.7%
12,CCCC[C@@H]1NC(=O)[C@H](CO)NC(=O)[C@@H]2CSSC[C@@H](C(=O)O)NC(=O)[C@H](Cc3ccc(O)cc3)NC(=O)[C@H](CCC)NC(=O)[C@H](CC)NC(=O)[C@H]([C@H](C)CC)NC(=O)[C@H](CSSC[C@H](NC(=O)CN)C(=O)N2)NC(=O)[C@@H]2CCCN2C(=O)[C@@H]2CCCN2C1=O,50.9%
13,"CCCC[C@@H]1NC(=O)[C@H](CC2C=Nc3ccccc32)NC(=O)[C@H](Cc2ccccc2)NC(=O)[C@@H]2CSSC[C@H](NC(=O)CN)C(=O)N[C@@H](CSSC[C@@H](C(=O)O)NC(=O)[C@@H]3CCCN3C1=O)C(=O)N[C@@H](CO)C(=O)N[C@@H](CCCC)C(=O)N1CCC[C@H]1C(=O)N[C@@H](CC)C(=O)N2 (stereo not given in full) (H-GCCS[Nle]P[Abu]CF[X1][Nle]PC-OH; disulfide 2-8, 3-13)",22.1%
14,CCCC[C@@H]1NC(=O)[C@H](Cc2c[nH]c3ccccc23)NC(=O)[C@H]([C@H](C)CC)NC(=O)[C@@H]2CSSC[C@H](NC(=O)CN)C(=O)N[C@@H](CSSC[C@@H](C(=O)O)NC(=O)[C@@H]3CCCN3C1=O)C(=O)N[C@@H](CO)C(=O)N[C@@H](Cc1cnc[nH]1)C(=O)N1CCC[C@H]1C(=O)N1CCC[C@H]1C(=O)N2,10.1%
15,CCCC[C@@H]1NC(=O)[C@H](Cc2c[nH]c3ccccc23)NC(=O)[C@H]([C@H](C)CC)NC(=O)[C@@H]2CSSC[C@H](NC(=O)CN)C(=O)N[C@@H](CSSC[C@@H](C(=O)O)NC(=O)[C@H](Cc3ccc(O)cc3)NC1=O)C(=O)N[C@@H](CO)C(=O)N[C@@H](CCCC)C(=O)N1CCC[C@H]1C(=O)N[C@@H](CC)C(=O)N2,68.6%
16,"CCCC[C@@H]1NC(=O)[C@H](Cc2c[nH]c3ccccc23)NC(=O)[C@H](Cc2ccccc2)NC(=O)[C@@H]2CSSC[C@H](NC(=O)CN)C(=O)N[C@@H](CSSC[C@@H](C(=O)O)NC(=O)[C@@H]3CCCN3C1=O)C(=O)N[C@@H](CO)C(=O)N[C@@H](CCCC)C(=O)N1CCC[C@H]1C(=O)N1CCC[C@H]1C(=O)N2 (H-GCCS[Nle]PPCFW[Nle]PC-OH; disulfide 2-8, 3-13)",14.2%
17,"CCC[C@@H]1NC(=O)[C@H](CC)NC(=O)[C@H](Cc2ccccc2)NC(=O)[C@@H]2CSSC[C@H](NC(=O)CN)C(=O)N[C@@H](CSSC[C@@H](C(=O)O)NC(=O)[C@@H]3CCCN3C1=O)C(=O)N[C@@H](CO)C(=O)N[C@@H](Cc1cnc[nH]1)C(=O)N1CCC[C@H]1C(=O)N1CCC[C@H]1C(=O)N2 (H-GCCSHPPCF[Abu][Nva]PC-OH; disulfide 2-8, 3-13)",36%
18,"CCC[C@@H]1NC(=O)[C@H](CC)NC(=O)[C@H](Cc2ccccc2)NC(=O)[C@@H]2CSSC[C@H](NC(=O)CN)C(=O)N[C@@H](CSSC[C@@H](C(=O)O)NC(=O)[C@@H]3CCCN3C1=O)C(=O)N[C@@H](CO)C(=O)N[C@@H](Cc1cnc[nH]1)C(=O)N1CCC[C@H]1C(=O)N[C@@H](CC)C(=O)N2 (H-GCCSHP[Abu]CF[Abu][Nva]PC-OH; disulfide 2-8, 3-13)",47%
19,CCC[C@@H]1NC(=O)[C@H](Cc2c[nH]c3ccccc23)NC(=O)[C@H]([C@H](C)CC)NC(=O)[C@@H]2CSSC[C@H](NC(=O)CN)C(=O)N[C@@H](CSSC[C@@H](C(=O)O)NC(=O)[C@H](Cc3ccc(O)cc3)NC1=O)C(=O)N[C@@H](CO)C(=O)N[C@@H](Cc1cnc[nH]1)C(=O)N1CCC[C@H]1C(=O)N1CCC[C@H]1C(=O)N2,56.5%
20,CCCC[C@@H]1NC(=O)[C@H](Cc2c[nH]c3ccccc23)NC(=O)[C@H]([C@H](C)CC)NC(=O)[C@@H]2CSSC[C@H](NC(=O)CN)C(=O)N[C@@H](CSSC[C@@H](C(=O)O)NC(=O)[C@@H]3CCCN3C1=O)C(=O)N[C@@H](CO)C(=O)N[C@@H](CCCC)C(=O)N1CCC[C@H]1C(=O)N1CCC[C@H]1C(=O)N2,6.3%
21,CCC[C@@H]1NC(=O)[C@H](Cc2c[nH]c3ccccc23)NC(=O)[C@H]([C@H](C)CC)NC(=O)[C@@H]2CSSC[C@H](NC(=O)CN)C(=O)N[C@@H](CSSC[C@@H](C(=O)O)NC(=O)[C@@H]3CCCN3C1=O)C(=O)N[C@@H](CO)C(=O)N[C@@H](Cc1cnc[nH]1)C(=O)N1CCC[C@H]1C(=O)N[C@@H](CC)C(=O)N2,38.7%
22,"CCCC[C@@H]1NC(=O)[C@H](CC)NC(=O)[C@H](Cc2ccccc2)NC(=O)[C@@H]2CSSC[C@H](NC(=O)CN)C(=O)N[C@@H](CSSC[C@@H](C(=O)O)NC(=O)[C@@H]3CCCN3C1=O)C(=O)N[C@@H](CO)C(=O)N[C@@H](CCCC)C(=O)N1CCC[C@H]1C(=O)N1CCC[C@H]1C(=O)N2 (H-GCCS[Nle]PPCF[Abu][Nle]PC-OH; disulfide 2-8, 3-13)",54.6%
23,CCCC[C@@H]1NC(=O)[C@H](CC2C=Nc3ccccc32)NC(=O)[C@H]([C@H](C)CC)NC(=O)[C@@H]2CSSC[C@H](NC(=O)CN)C(=O)N[C@@H](CSSC[C@@H](C(=O)O)NC(=O)[C@@H]3CCCN3C1=O)C(=O)N[C@@H](CO)C(=O)N[C@@H](CCCC)C(=O)N1CCC[C@H]1C(=O)N[C@@H](CC)C(=O)N2 (stereo not given in full),51.4%
24,"CCC[C@@H]1NC(=O)[C@H](Cc2c[nH]c3ccccc23)NC(=O)[C@H](Cc2ccccc2)NC(=O)[C@@H]2CSSC[C@H](NC(=O)CN)C(=O)N[C@@H](CSSC[C@@H](C(=O)O)NC(=O)[C@@H]3CCCN3C1=O)C(=O)N[C@@H](CO)C(=O)N[C@@H](Cc1cnc[nH]1)C(=O)N1CCC[C@H]1C(=O)N1CCC[C@H]1C(=O)N2 (H-GCCSHPPCFW[Nva]PC-OH; disulfide 2-8, 3-13)",49%
25,"CCCC[C@@H]1NC(=O)[C@H](CO)NC(=O)[C@@H]2CSSC[C@@H](C(=O)O)NC(=O)[C@@H]3CCCN3C(=O)[C@H](CCC)NC(=O)[C@H](Cc3c[nH]c4ccccc34)NC(=O)[C@H](Cc3ccccc3)NC(=O)[C@H](CSSC[C@H](NC(=O)CN)C(=O)N2)NC(=O)[C@H](CC)NC(=O)[C@@H]2CCCN2C1=O (H-GCCS[Nle]P[Abu]CFW[Nva]PC-OH; disulfide 2-8, 3-13)",41.1%
